# Results gathered from unrelated publications.
# Each line is one published result; the experiments were not run side by side.
# Target: Dual specificity protein kinase CLK1 (CLK1, Homo sapiens, UniProt P49759)
effect on,action,method,concentration,endpoint,result,Compound
cell-free assay,,competition with immobilised ligand,1 µM,remaining binding,86%,Cc1cc(-n2nc(Cc3cc(F)cc(C(F)(F)F)c3)nc2C)ccc1C(N)=O
cell-free assay,,,0.5 µM,remaining signal,23.3%,CCN(CC)CCNC(=O)c1c(C)[nH]c(/C=C2\C(=O)Nc3ccc(F)cc32)c1C
cell-free assay,,competition with immobilised ligand,1 µM,remaining binding,84%,CCc1ccccc1C(=O)Nc1n[nH]c2c(C)c(F)c(C3C(C#N)=C(C)N(C)C(C)=C3C#N)cc12
enzyme activity,inhibitor,radiometric,2 µM,inhibition,97.3%,Cn1cncc1C1=CN(c2ncnc3[nH]cnc23)CCS1
enzyme activity,inhibitor,,1 µM,inhibition,3%,COc1cc2ncnc(Nc3ccc(Oc4ccccc4)c(C)c3C)c2cc1OC
enzyme activity,inhibitor,,0.1 µM,activity vs control,97%,Cc1cc(NC(=O)c2cccc3cc(-c4cccc5[nH]nc(N)c45)ccc23)ccc1F
enzyme activity,inhibitor,,0.1 µM,inhibition,0.7%,CC/C(=N\NC(=O)NCc1cccc(O)c1)c1ccc(O)c(C)c1O
cell-free assay,,,0.5 µM,remaining signal,105%,COc1cc2c(Nc3ccc(Br)cc3F)ncnc2cc1OCC1CCN(C)CC1
cell-free assay,,competition with immobilised ligand,1 µM,remaining binding,98%,O=C(N1CCS(=O)(=O)CC1)N1C[C@H](c2ccc(OC(F)(F)F)cc2)C[C@H](c2nc(C3CC3)no2)C1
enzyme activity,inhibitor,,5 µM,remaining activity,74.9%,O=C(Nc1cnn(-c2csc(C(=O)NC3COC3)c2)c1)Nc1c(F)cccc1Cl
thermal stability,,DSF,10 µM,ΔTm,5 to 10 °C,COc1cc2nccc(Oc3ccc(NC(=O)Nc4ccc(F)cc4F)c(F)c3)c2cc1OC
cell-free assay,,,0.5 µM,remaining signal,99.6%,N#CCCc1ccc2c(c1)-c1[nH]c3ccc([N+](=O)[O-])cc3c1CC(=O)N2
enzyme activity,inhibitor,radiometric,1 µM,remaining activity,91%,CC(C)(C)c1nc2c(s1)c1nc(N)ncc1c1ccc(NS(=O)(=O)c3c(F)cccc3F)c(F)c12
cell-free assay,,competition with immobilised ligand,1 µM,remaining binding,87%,O=C(NC[C@@H]1[C@H]2CN(C(=O)OCc3cc(C(F)(F)F)cc(C(F)(F)F)c3)C[C@@H]12)c1ccc2[nH]nnc2c1
enzyme activity,inhibitor,,10 µM,activity vs control,2.2%,c1nc2c(Nc3ccc4c(c3)OCCO4)nc(Nc3ccc4c(c3)OCCO4)nc2[nH]1
enzyme activity,inhibitor,radiometric,1 µM,remaining activity,62%,Cc1cnc(NC2CCOCC2)nc1-n1cnc(C(=O)NC(CN)c2cc(F)cc(Cl)c2)c1 (stereo not shown)
cell-free assay,inhibitor,,20 µM,remaining signal,0.65%,Nc1ncnc2occ(-c3ccc(NC(=O)Nc4cc(C(F)(F)F)ccc4F)cc3)c12
cell-free assay,,,0.5 µM,remaining signal,85.2%,Oc1cccc(-c2nc(N3CCOCC3)c3oc4ncccc4c3n2)c1
cell-free assay,,competition with immobilised ligand,1 µM,remaining binding,69%,CNC(=O)Nc1ccc2c(c1)CC[C@@]21OC(=O)N(CC(=O)N(Cc2ccc(F)cc2)[C@@H](C)C(F)(F)F)C1=O
enzyme activity,inhibitor,,10 µM,remaining activity,98.4%,Cc1sc(C(=O)NC2COC2)cc1-n1cc(NC(=O)Nc2c(F)cccc2Cl)cn1
cell-free assay,,competition with immobilised ligand,1 µM,remaining binding,98%,CNCc1ccccc1-c1csc([C@@H](C)Nc2nc(C)nc3cc(OC)c(OC)cc23)c1
enzyme activity,inhibitor,,0.1 µM,inhibition,1%,COc1cc(-c2cc(-c3ccc(N4CCNCC4)cc3)cnc2C)cc(OC)c1OC
